From ChEMBL document CHEMBL1155615, “Bioactive saponins from Swartzia schomburgkii from the suriname rainforest” (J Nat Prod, 2000) come the findings set out here.

As a reminder, the IC50 is the point on the concentration scale where inhibition reaches its midpoint. A lower IC50 goes with greater potency.

Values after ≈ are worked out from the molar mass of the structure shown.

In experiment [1] the test system is Saccharomyces cerevisiae. As to the kind of experiment: Antimicrobial activity against Saccharomyces cerevisiae I138. Type of experiment: functional.
The test system of experiment [2] is Saccharomyces cerevisiae. Nature of the experiment: Antimicrobial activity against Saccharomyces cerevisiae J140. It is filed as functional.
The subject of experiment [3] is Saccharomyces cerevisiae. As to the kind of experiment: Antimicrobial activity against Saccharomyces cerevisiae I353. It is filed as functional.
Experiment [4] deals with M109. Nature of the experiment: Cytotoxicity against mouse M109 cells. It is filed as functional, cell-based. The method in brief: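 In vitro antitumor cytotoxicity assay using the murine Madison lung carcinoma line M-109.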

Regarding `CC1(C)CC[C@]2(C(=O)O)CC[C@]3(C)C(=CC[C@@H]4[C@@]5(C)CC[C@H](O[C@@H]6O[C@H](CO)[C@@H](O)[C@H](O[C@@H]7O[C@H](CO)[C@@H](O)[C@H](O)[C@H]7O)[C@H]6O)[C@@](C)(CO)[C@@H]5CC[C@]43C)[C@@H]2C1`, the IC12 in experiment [1] was 400 µg/mL; in experiment [2] it was 600 µg/mL; in experiment [3], 1000 µg/mL. The 50% inhibitory concentration (IC50) in experiment [4] came to 15.5 µg/mL (≈ 19.4 µM).

As for `CC1(C)CC[C@]2(C(=O)O)CC[C@]3(C)C(=CC[C@@H]4[C@@]5(C)CC[C@H](O[C@@H]6O[C@H](CO)[C@@H](O)[C@H](O)[C@H]6O[C@@H]6O[C@H](CO)[C@@H](O)[C@H](O)[C@H]6O)C(C)(C)[C@@H]5CC[C@]43C)[C@@H]2C1` [ACUTOSIDE A], the figures for the IC12 in experiment [1], in experiment [2] and in experiment [3] were 75 µg/mL, 130 µg/mL and 110 µg/mL, respectively. The molecule further came in with an IC50 in experiment [4] of 28.7 µg/mL (≈ 36.7 µM).

Consider `CC1(C)CC[C@]2(C(=O)O)CC[C@]3(C)C(=CC[C@@H]4[C@@]5(C)CC[C@H](O[C@@H]6O[C@H](CO)[C@@H](O)[C@H](O[C@@H]7O[C@H](CO)[C@@H](O)[C@H](O)[C@H]7O)[C@H]6O[C@@H]6O[C@H](CO)[C@@H](O)[C@H](O)[C@H]6O)C(C)(C)[C@@H]5CC[C@]43C)[C@@H]2C1` [ANCHUSOSID 2], for which the IC12 in experiment [1] is 120 µg/mL; in experiment [2], 200 µg/mL; in experiment [3] it was 270 µg/mL.

`CC1(C)CC[C@]2(C(=O)O)CC[C@]3(C)C(=CC[C@@H]4[C@@]5(C)CC[C@H](O[C@@H]6O[C@H](CO)[C@@H](O)[C@H](O)[C@H]6O)[C@@](C)(CO)[C@@H]5CC[C@]43C)[C@@H]2C1` [Hederagenin-3-O-beta-D-glucopyranoside]: the IC12 in experiment [1] is 125 µg/mL; in experiment [2], 200 µg/mL; in experiment [3], 280 µg/mL.

For `CC1(C)CC[C@]2(C(=O)O)CC[C@]3(C)C(=CC[C@@H]4[C@@]5(C)CC[C@H](O[C@@H]6O[C@H](CO)[C@@H](O)[C@H](O[C@@H]7O[C@H](CO)[C@@H](O)[C@H](O)[C@H]7O)[C@H]6O[C@@H]6OC[C@@H](O)[C@H](O)[C@H]6O)C(C)(C)[C@@H]5CC[C@]43C)[C@@H]2C1` [SWARTZIATRIOSIDE], the IC12 is 120 µg/mL in experiment [1], 260 µg/mL in experiment [2] and 430 µg/mL in experiment [3]. Also, the IC50 in experiment [4] was 24.3 µg/mL (≈ 26.6 µM).
